Measured values: ChEMBL document CHEMBL1144441, “Identification of a novel cardenolide (2''-oxovoruscharin) from Calotropis procera and the hemisynthesis of novel derivatives displaying potent in vitro antitumor activities and high in vivo tolerance: structure-activity relationship analyses” (J Med Chem, 2005)

Experiments:
[1] = test system: CAKI-2; assay: In vitro cytotoxic activity against human CAKI-2 cancer cell lines after 3 days of culture; type: functional
Procedure, shortened: (§1)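 MTT overall-growth panel across 57 human cancer lines. Cells were plated for 24 h at 10 000–40 000 cells/mL, depending on cell type. Drugs were given at nine concentrations, 10^-9 to 10^-5 M in semilog steps, for 3 days. Absorbance was read at 570 nm with a 630 nm reference, in sextuplicate. Surviving cells are expressed as % of untreated control (100%).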

[2] = test system: PANC-1; assay: In vitro cytotoxic activity against human Panc-1 cancer cell lines after 3 days of culture; type: functional; procedure, shortened: as §1
[3] = test system: MDA-MB-231; assay: In vitro cytotoxic activity against human MDA-MB-231 cancer cell lines after 3 days of culture; type: functional; procedure, shortened: as §1
[4] = test system: T-24; assay: In vitro cytotoxic activity against human T24 cancer cell lines after 3 days of culture; type: functional
Procedure, shortened: (§2)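 Human cancer cell lines, seeded 10 000–40 000 cells/mL and plated for 24 h, then exposed 72 h to nine drug concentrations from 10^-9 to 10^-5 M in semilog steps. Overall growth read by MTT reduction to formazan, absorbance at 570 nm (reference 630 nm). Sextuplicate wells; IC50 is the concentration reducing overall growth by 50% versus untreated control.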

[5] = test system: ZR-75-1; assay: In vitro cytotoxic activity against human ZR-75-1 cancer cell lines after 3 days of culture; type: functional; procedure, shortened: as §2
[6] = In vitro cytotoxic activity against human Su.86.86 cancer cell lines after 3 days of culture; type: functional; procedure, shortened: as §2
[7] = test system: LNCaP; assay: In vitro cytotoxic activity against human LNCaP cancer cell lines after 3 days of culture; type: functional; procedure, shortened: as §1
[8] = In vitro cytotoxic activity against human Hs 174.T cancer cell lines after 3 days of culture; type: functional; procedure, shortened: as §1
[9] = In vitro cytotoxic activity against human Hs 766.T cancer cell lines after 3 days of culture; Activity expressed as log IC50; type: functional
Procedure, shortened: (§3)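 Adherent human cancer cell lines seeded at 10 000 to 40 000 cells/mL (depending on cell type) and left 24 h before treatment. Nine concentrations, 10^-9 to 10^-5 M in semilog steps, for 72 h. Growth measured by MTT reduction to formazan, absorbance 570 nm (reference 630 nm). Sextuplicate wells. IC50 is the concentration giving 50% lower overall growth than control.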

[10] = test system: HT-29; assay: In vitro cytotoxic activity against human HT-29 cancer cell lines after 3 days of culture; type: functional; procedure, shortened: as §1
[11] = In vitro cytotoxic activity against human G361 cancer cell lines after 3 days of culture; type: functional; procedure, shortened: as §1
[12] = In vitro cytotoxic activity against human SW1783 cancer cell lines after 3 days of culture; Activity expressed as log IC50; type: functional; procedure, shortened: as §3
[13] = test system: SK-MEL-28; assay: In vitro cytotoxic activity against human SKMEL-28 cancer cell lines after 3 days of culture; type: functional; procedure, shortened: as §2
[14] = test system: A549; assay: In vitro cytotoxic activity against human A549 cancer cell lines after 3 days of culture; type: functional; procedure, shortened: as §1
[15] = test system: HCT-15; assay: In vitro cytotoxic activity against human HCT-15 cancer cell lines after 3 days of culture; type: functional; procedure, shortened: as §1
[16] = test system: U-87 MG; assay: In vitro cytotoxic activity against human U87MG cancer cell lines after 3 days of culture; type: functional, U-87MG ATCC; procedure, shortened: as §2
[17] = test system: T98G; assay: In vitro cytotoxic activity against human T98G cancer cell lines after 3 days of culture; type: functional; procedure, shortened: as §2
[18] = test system: A204; assay: In vitro cytotoxic activity against human A204 cancer cell lines after 3 days of culture; type: functional; procedure, shortened: as §1
[19] = In vitro cytotoxic activity against human SW1088 cancer cell lines after 3 days of culture; Activity expressed as log IC50; type: functional; procedure, shortened: as §3
[20] = test system: 786-0; assay: In vitro cytotoxic activity against human 786-O cancer cell lines after 3 days of culture; type: functional; procedure, shortened: as §1
[21] = test system: MIA PaCa-2; assay: In vitro cytotoxic activity against human MiaPaca-2 cancer cell lines after 3 days of culture; type: functional; procedure, shortened: as §1
[22] = test system: Hs-578T; assay: In vitro cytotoxic activity against human Hs 578.T cancer cell lines after 3 days of culture; type: functional; procedure, shortened: as §1
[23] = test system: WiDr; assay: In vitro cytotoxic activity against human WiDr cancer cell lines after 3 days of culture; type: functional; procedure, shortened: as §2
[24] = test system: H4; assay: In vitro cytotoxic activity against human H4 cancer cell lines after 3 days of culture; Activity expressed as log IC50; type: functional; procedure, shortened: as §3
[25] = In vitro cytotoxic activity against human SK-LMS-1 cancer cell lines after 3 days of culture; type: functional; procedure, shortened: as §1
[26] = test system: BXPC-3; assay: In vitro cytotoxic activity against human BxPC-3 cancer cell lines after 3 days of culture; type: functional; procedure, shortened: as §1
[27] = test system: HT1197; assay: In vitro cytotoxic activity against human HT1197 cancer cell lines after 3 days of culture; type: functional; procedure, shortened: as §1
[28] = test system: T47D; assay: In vitro cytotoxic activity against human T-47D cancer cell lines after 3 days of culture; type: functional; procedure, shortened: as §2
[29] = test system: FaDu; assay: In vitro cytotoxic activity against human FaDu cancer cell lines after 3 days of culture; type: functional; procedure, shortened: as §1
[30] = In vitro cytotoxic activity against human HT144 cancer cell lines after 3 days of culture; type: functional; procedure, shortened: as §1
[31] = test system: U373 MG; assay: In vitro cytotoxic activity against human U-373MG cancer cell lines after 3 days of culture; type: functional, U-373MG ATCC; procedure, shortened: as §2
[32] = In vitro cytotoxic activity against human Capan-2 cancer cell lines after 3 days of culture; type: functional; procedure, shortened: as §1
[33] = test system: HT-1080; assay: In vitro cytotoxic activity against human HT1080 cancer cell lines after 3 days of culture; type: functional; procedure, shortened: as §1
[34] = test system: A-427; assay: In vitro cytotoxic activity against human A427 cancer cell lines after 3 days of culture; type: functional; procedure, shortened: as §1
[35] = test system: ACHN; assay: In vitro cytotoxic activity against human ACHN cancer cell lines after 3 days of culture; type: functional; procedure, shortened: as §1
[36] = test system: DLD-1; assay: In vitro cytotoxic activity against human DLD-1 cancer cell lines after 3 days of culture; type: functional; procedure, shortened: as §1
[37] = In vitro cytotoxic activity against human Hs 729 cancer cell lines after 3 days of culture; type: functional; procedure, shortened: as §1
[38] = test system: MES-SA; assay: In vitro cytotoxic activity against human MES-SA cancer cell lines after 3 days of culture; type: functional; procedure, shortened: as §1
[39] = In vitro cytotoxic activity against human […] cancer cell lines after 3 days of culture; type: functional; procedure, shortened: as §1
[40] = In vitro cytotoxic activity against human Detroit 562 cancer cell lines after 3 days of culture; type: functional; procedure, shortened: as §1
[41] = test system: CFPAC-1; assay: In vitro cytotoxic activity against human CFPAC-1 cancer cell lines after 3 days of culture; Activity expressed as log IC50; type: functional; procedure, shortened: as §3
[42] = In vitro cytotoxic activity against human 769-P cancer cell lines after 3 days of culture; type: functional; procedure, shortened: as §1
[43] = In vitro cytotoxic activity against human Hs 683 cancer cell lines after 3 days of culture; Activity expressed as log IC50; type: functional; procedure, shortened: as §3
[44] = test system: DU-145; assay: In vitro cytotoxic activity against human DU145 cancer cell lines after 3 days of culture; type: functional; procedure, shortened: as §1
[45] = test system: A498; assay: In vitro cytotoxic activity against human A-498 cancer cell lines after 3 days of culture; type: functional; procedure, shortened: as §1
[46] = In vitro cytotoxic activity against human SCC-9 cancer cell lines after 3 days of culture; type: functional; procedure, shortened: as §1
[47] = test system: Malme-3M; assay: In vitro cytotoxic activity against human MALME-3M cancer cell lines after 3 days of culture; type: functional; procedure, shortened: as §1
[48] = In vitro cytotoxic activity against human SK-UT-1B cancer cell lines after 3 days of culture; type: functional; procedure, shortened: as §2
[49] = In vitro cytotoxic activity against human MCF7HTB-22 cancer cell lines after 3 days of culture; type: functional; procedure, shortened: as §1
[50] = In vitro cytotoxic activity against human AL-12T cancer cell lines after 3 days of culture; type: functional; procedure, shortened: as §1
[51] = test system: PC-3; assay: In vitro cytotoxic activity against human PC-3 cancer cell lines after 3 days of culture; type: functional; procedure, shortened: as §1
[52] = test system: LoVo; assay: In vitro cytotoxic activity against human LoVo cancer cell lines after 3 days of culture; type: functional; procedure, shortened: as §1
[53] = test system: BT-20; assay: In vitro cytotoxic activity against human BT-20 cancer cell lines after 3 days of culture; type: functional; procedure, shortened: as §1
[54] = In vitro cytotoxic activity against human SW948 cancer cell lines after 3 days of culture; type: functional; procedure, shortened: as §2
[55] = In vitro cytotoxic activity against human C32 cancer cell lines after 3 days of culture; type: functional; procedure, shortened: as §1

CCc1c2c(nc3ccc(O)cc13)-c1cc3c(c(=O)n1C2)COC(=O)[C@]3(O)CC [7-ETHYL-10-HYDROXYCAMPTOTHECIN]
Log IC50 [1]: -5.3
Log IC50 [2]: -5.1
Log IC50 [3]: -5.3
Log IC50 [4]: -8.2
Log IC50 [5]: -7.4
Log IC50 [6]: -6.5
Log IC50 [7]: -5.5
Log IC50 [8]: -6.9
Log IC50 [9]: -5.6
Log IC50 [10]: -7.5
Log IC50 [11]: -5.6
Log IC50 [12]: -7.3
Log IC50 [13]: -7.3
Log IC50 [14]: -7.4
Log IC50 [15]: -7.1
Log IC50 [16]: -8.1
Log IC50 [17]: -7.3
Log IC50 [18]: -7.7
Log IC50 [19]: -5.4
Log IC50 [20]: -8.3
Log IC50 [21]: -6.6
Log IC50 [22]: -6.3
Log IC50 [23]: -6.6
Log IC50 [24]: -6.5
Log IC50 [25]: -6.4
Log IC50 [26]: -7.1
Log IC50 [27]: -5
Log IC50 [28]: -7.3
Log IC50 [29]: -8.9
Log IC50 [30]: -7.6
Log IC50 [31]: -9
Log IC50 [32]: -6.3
Log IC50 [33]: -7.3
Log IC50 [34]: -9
Log IC50 [35]: -8.3
Log IC50 [36]: -6.8
Log IC50 [37]: -7.3
Log IC50 [38]: -7.1
Log IC50 [39]: -9
Log IC50 [40]: -8
Log IC50 [41]: -8.3
Log IC50 [42]: -7.9
Log IC50 [43]: -7
Log IC50 [44]: -9
Log IC50 [45]: -6.9
Log IC50 [46]: -6.1
Log IC50 [47]: -5.2
Log IC50 [48]: -9
Log IC50 [49]: -7.5
Log IC50 [50]: -6.1
Log IC50 [51]: -6.7
Log IC50 [52]: -6.4
Log IC50 [53]: -6.5
Log IC50 [54]: -7.7
Log IC50 [55]: -8.7
